According to ChEMBL document CHEMBL3588763, “Styryl-N-phenyl-N'-(2-chloroethyl)ureas and styrylphenylimidazolidin-2-ones as new potent microtubule-disrupting agents using combretastatin A-4 as model” (Eur J Med Chem, 2015):
Calls of active or inactive are those of the source. No cut-off for these calls is given here.

Assays:
M21 [1] = assay: Induction of cell cycle arrest in human M21 cells assessed as cells accumulation at subG1 phase at 3100 nM after 24 hrs by flow cytometry (reference value: 1.2%); format: functional
MCF7 = assay: Antiproliferative activity against human MCF7 cells assessed as cell growth inhibition after 48 hrs by sulforhodamine B assay; format: functional, cell-based; details: MCF7, 48 h
How it was run: (§1)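 NCI-style SRB screen with minor changes. Cells seeded per well in DMEM with 5% FBS: HT-29 4.0 x 10^3, M21 3.0 x 10^3, MCF-7 2.5 x 10^3, HT-1080 2.5 x 10^3. After 24 h, serially diluted drug was added at 50 µM to 1 nM final, DMSO <0.5%, for 48 h. Fixed with cold TCA, stained with SRB, read at 530–568 nm against plates fixed on treatment day. At least two experiments in triplicate, CV <10%.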

M21 [2] = assay: Induction of cell cycle arrest in human M21 cells assessed as cells accumulation at G2/M phase at 3100 nM after 24 hrs by flow cytometry (reference value: 22.1%); format: functional
[3] = biological target: T1, Tubulin beta (Homo sapiens) (UniProt P68371+Q9H4B7+Q13509+P04350+Q3ZCM7+P07437+Q13885+Q9BVA1+Q9BUF5+A6NNZ2); assay: Binding affinity to Tubulin beta in human M21 cells assessed as tubulin acylation at 3100 nM after 24 hrs by electrophoretic mobility shift assay; format: cell-based
M21 [4] = assay: Induction of cell cycle arrest in human M21 cells assessed as cells accumulation at G0/G1 phase at 3100 nM after 24 hrs by flow cytometry (reference value: 54.5%); format: functional
M21 [5] = assay: Antiproliferative activity against human M21 cells assessed as cell growth inhibition after 48 hrs by sulforhodamine B assay; format: functional, cell-based; details: M21, 48 h; how it was run: as §1
M21 [6] = assay: Induction of microtubule depolymerization and cytoskeleton disruption in human M21 cells at 3100 nM after 16 hrs by immunofluorescence assay
[7] = Antiproliferative activity against human HT1080 cells assessed as cell growth inhibition after 48 hrs by sulforhodamine B assay; format: functional, cell-based; details: HT-1080, 48 h
HT-29 = assay: Antiproliferative activity against human HT-29 cells assessed as cell growth inhibition after 48 hrs by sulforhodamine B assay; format: functional, cell-based; details: HT-29, 48 h; how it was run: as §1
M21 [8] = assay: Induction of cell cycle arrest in human M21 cells assessed as cells accumulation at S phase at 3100 nM after 24 hrs by flow cytometry (reference value: 22.2%); format: functional
[9] = biological target: T1, Tubulin beta (Homo sapiens); assay: Binding affinity to Tubulin beta in human M21 cells assessed as tubulin acylation at 1500 nM after 24 hrs by electrophoretic mobility shift assay; format: cell-based
M21 [10] = assay: Induction of cell cycle arrest in human M21 cells assessed as cells accumulation at G0/G1 phase at 46 nM after 24 hrs by flow cytometry (reference value: 54.5%); format: functional
M21 [11] = assay: Induction of cell cycle arrest in human M21 cells assessed as cells accumulation at S phase at 46 nM after 24 hrs by flow cytometry (reference value: 22.2%); format: functional
[12] = biological target: T1, Tubulin beta (Homo sapiens); assay: Inhibition of N,N-ethylene-bis(iodoacetamide) binding to Tubulin beta colchicines-binding site in human M21 cells assessed as adduct formation at 2500 nM by Western blot analysis; format: cell-based
M21 [13] = assay: Induction of cell cycle arrest in human M21 cells assessed as cells accumulation at subG1 phase at 46 nM after 24 hrs by flow cytometry (reference value: 1.2%); format: functional
[14] = biological target: T1, Tubulin beta (Homo sapiens); assay: Inhibition of N,N-ethylene-bis(iodoacetamide) binding to Tubulin beta colchicines-binding site in human M21 cells assessed as adduct formation at 910 nM by Western blot analysis; format: cell-based
M21 [15] = assay: Induction of cell cycle arrest in human M21 cells assessed as cells accumulation at G2/M phase at 46 nM after 24 hrs by flow cytometry (reference value: 22.1%); format: functional
M21 [16] = assay: Induction of microtubule depolymerization and cytoskeleton disruption in human M21 cells at 46 nM after 16 hrs by immunofluorescence assay
[17] = biological target: T1, Tubulin beta (Homo sapiens); assay: Inhibition of N,N-ethylene-bis(iodoacetamide) binding to Tubulin beta colchicines-binding site in human M21 cells assessed as adduct formation at 410 nM by Western blot analysis; format: cell-based
M21 [18] = assay: Induction of cell cycle arrest in human M21 cells assessed as cells accumulation at G2/M phase at 10 nM after 24 hrs by flow cytometry (reference value: 22.1%); format: functional
M21 [19] = assay: Induction of cell cycle arrest in human M21 cells assessed as cells accumulation at S phase at 10 nM after 24 hrs by flow cytometry (reference value: 22.2%); format: functional
M21 [20] = assay: Induction of cell cycle arrest in human M21 cells assessed as cells accumulation at G0/G1 phase at 10 nM after 24 hrs by flow cytometry (reference value: 54.5%); format: functional
M21 [21] = assay: Induction of cell cycle arrest in human M21 cells assessed as cells accumulation at subG1 phase at 10 nM after 24 hrs by flow cytometry (reference value: 1.2%); format: functional
M21 [22] = assay: Induction of microtubule depolymerization and cytoskeleton disruption in human M21 cells at 10 nM after 16 hrs by immunofluorescence assay
M21 [23] = assay: Induction of cell cycle arrest in human M21 cells assessed as cells accumulation at G0/G1 phase at 4100 nM after 24 hrs by flow cytometry (reference value: 54.5%); format: functional
M21 [24] = assay: Induction of cell cycle arrest in human M21 cells assessed as cells accumulation at G2/M phase at 4100 nM after 24 hrs by flow cytometry (reference value: 22.1%); format: functional
M21 [25] = assay: Induction of cell cycle arrest in human M21 cells assessed as cells accumulation at S phase at 4100 nM after 24 hrs by flow cytometry (reference value: 22.2%); format: functional
M21 [26] = assay: Induction of microtubule depolymerization and cytoskeleton disruption in human M21 cells at 4100 nM after 16 hrs by immunofluorescence assay
[27] = biological target: T1, Tubulin beta (Homo sapiens); assay: Binding affinity to Tubulin beta in human M21 cells assessed as tubulin acylation at 8200 nM after 24 hrs by electrophoretic mobility shift assay
M21 [28] = assay: Induction of cell cycle arrest in human M21 cells assessed as cells accumulation at subG1 phase at 4100 nM after 24 hrs by flow cytometry (reference value: 1.2%); format: functional
[29] = biological target: T1, Tubulin beta (Homo sapiens); assay: Inhibition of N,N-ethylene-bis(iodoacetamide) binding to Tubulin beta colchicines-binding site in human M21 cells assessed as adduct formation at 100000 nM by Western blot analysis; format: cell-based
M21 [30] = assay: Induction of cell cycle arrest in human M21 cells assessed as cells accumulation at S phase at 63 nM after 24 hrs by flow cytometry (reference value: 22.2%); format: functional
M21 [31] = assay: Induction of cell cycle arrest in human M21 cells assessed as cells accumulation at G2/M phase at 63 nM after 24 hrs by flow cytometry (reference value: 22.1%); format: functional
M21 [32] = assay: Induction of cell cycle arrest in human M21 cells assessed as cells accumulation at G0/G1 phase at 63 nM after 24 hrs by flow cytometry (reference value: 54.5%); format: functional
M21 [33] = assay: Induction of microtubule depolymerization and cytoskeleton disruption in human M21 cells at 63 nM after 16 hrs by immunofluorescence assay
M21 [34] = assay: Induction of cell cycle arrest in human M21 cells assessed as cells accumulation at subG1 phase at 63 nM after 24 hrs by flow cytometry (reference value: 1.2%); format: functional

| SMILES | IC50 (MCF7) [µM] | IC50 (HT-29) [µM] | IC50 (M21 [5]) [µM] | IC50 [7] [µM] | other results |
| --- | --- | --- | --- | --- | --- |
| COc1ccc(/C=C\c2cc(OC)c(OC)c(OC)c2)cc1O [COMBRETASTATIN A4] | 0.0021 | 0.56 | 0.0016 |  | Activity (M21 [18]): 91.4%; Activity (M21 [19]): 6.6%; Activity (M21 [20]): 4.5%; Activity (M21 [21]): 7.5%; Activity (M21 [22]): Active |
| COc1cc(/C=C\c2ccc(NC(=O)NCCCl)cc2)cc(OC)c1OC | 1.4 | 0.68 | 0.95 | 1.4 | Activity (M21 [23]): 3.9%; Activity (M21 [24]): 85.5%; Activity (M21 [25]): 5.8%; Activity (M21 [26]): Active; Activity [27]: Active; Activity (M21 [28]): 4.8% |
| COc1cc(/C=C/c2ccc(NC(=O)NCCCl)cc2)cc(OC)c1OC | 20 | 9.5 | > 20 | > 20 |  |
| Cc1cc(C)cc(/C=C/c2ccc(N3CCNC3=O)cc2)c1 | 16 | 14 | 17 | > 20 |  |
| CCNC(=O)Nc1ccc(/C=C\c2cc(C)cc(C)c2)cc1 | 17 | 11 | 16 | 15 |  |
| CCNC(=O)Nc1ccc(/C=C\c2cc(OC)c(OC)c(OC)c2)cc1 | 21 | 21 | 21 | 29 |  |
| O=C1NCCN1c1ccc(/C=C/c2cccc(Cl)c2)cc1 | 20 | 17 | 19 | > 20 |  |
| CCNC(=O)Nc1ccc(/C=C/c2cccc(Cl)c2)cc1 | 20 | > 20 | > 20 | > 20 |  |
| O=C(NCCCl)Nc1ccc(/C=C/c2cccc(Cl)c2)cc1 | 20 | 12 | > 20 | > 20 |  |
| CCNC(=O)Nc1ccc(/C=C\c2cccc(Cl)c2)cc1 | 32 | 26 | 35 | 31 |  |
| CCNC(=O)Nc1ccc(/C=C/c2cc(C)cc(C)c2)cc1 | 20 | > 20 | > 20 | > 20 |  |
| Cc1cc(C)cc(/C=C/c2ccc(NC(=O)NCCCl)cc2)c1 | 19 | 11 | > 20 | > 20 |  |
| CCNC(=O)Nc1ccc(/C=C/c2cc(OC)c(OC)c(OC)c2)cc1 | 17 | 12 | 29 | 16 |  |

The next lines start with results.

| IC50 (MCF7) [µM] | IC50 (HT-29) [µM] | SMILES | IC50 (M21 [5]) [µM] | IC50 [7] [µM] | other results |
| --- | --- | --- | --- | --- | --- |
| 0.86 | 0.51 | Cc1cc(C)cc(/C=C\c2ccc(NC(=O)NCCCl)cc2)c1 | 0.71 | 0.7 | Activity (M21 [1]): 12.5%; Activity (M21 [2]): 68.6%; Activity [3]: Active; Activity (M21 [4]): 5.7%; Activity (M21 [6]): Active; Activity (M21 [8]): 13.2%; Activity [9]: Active |
| 0.023 | 0.0084 | Cc1cc(C)cc(/C=C\c2ccc(N3CCNC3=O)cc2)c1 | 0.01 | 0.015 | Activity (M21 [10]): 5.4%; Activity (M21 [11]): 8%; inhibition [12]: Active; Activity (M21 [13]): 8.2%; inhibition [14]: Active; Activity (M21 [15]): 78.4%; Activity (M21 [16]): Active; inhibition [17]: Active |
| 0.0026 | 0.0017 | COc1cc(/C=C\c2ccc(N3CCNC3=O)cc2)cc(OC)c1OC | 0.0024 | 0.0023 | Activity (M21 [18]): 84.6%; Activity (M21 [19]): 6.1%; Activity (M21 [20]): 4.2%; inhibition [12]: Active; inhibition [14]: Active; inhibition [17]: Active; Activity (M21 [21]): 5.1%; Activity (M21 [22]): Active |
| 0.54 | 0.37 | COc1cc(/C=C/c2ccc(N3CCNC3=O)cc2)cc(OC)c1OC | 0.55 | 0.4 | inhibition [29]: Active |
| 0.038 | 0.025 | O=C1NCCN1c1ccc(/C=C\c2cccc(Cl)c2)cc1 | 0.027 | 0.035 | Activity (M21 [30]): 13.9%; Activity (M21 [31]): 55.1%; Activity (M21 [32]): 17.4%; inhibition [12]: Active; Activity (M21 [33]): Active; inhibition [14]: Active; Activity (M21 [34]): 13.6%; inhibition [17]: Active |
